Measured values reported in ChEMBL document CHEMBL3612047, “Synthesis, antiproliferative activity and possible mechanism of action of novel 2-acetamidobenzamides bearing the 2-phenoxy functionality” (Bioorg Med Chem, 2015).
Active and inactive are the calls of the source. The calls are words filed in the database; no cut-off is given here.

Experiments:
U-251 = experiment: Growth inhibition of human U251 cells by NCI standard protocol based method; assay type: functional
Procedure, shortened: (§1)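 NCI 60-cell-line screen, standard NCI protocol. Single high dose of 10⁻⁵ M first, then a 5-dose assay across the full panel. Reported as GI₅₀, TGI and LC₅₀, the molar concentrations giving 50% net growth inhibition, total growth inhibition and 50% net cell death. Where an effect was not reached, the highest tested concentration was used.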

SW-620 = experiment: Growth inhibition of human SW620 cells by NCI standard protocol based method; assay type: functional; procedure, shortened: as §1
UO-31 = experiment: Growth inhibition of human UO31 cells by NCI standard protocol based method; assay type: functional; procedure, shortened: as §1
[1] = Growth inhibition of human HCC2998 cells by NCI standard protocol based method; assay type: functional; conditions: HCC 2998
Procedure, shortened: (§2)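 NCI full 60-cell-line panel, 5-dose assay to the NCI standard protocol. GI₅₀ is the molar concentration inhibiting 50% net cell growth. Mean graph midpoint is averaged over all lines; where the effect is not reached, the highest tested concentration is used.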

OVCAR-3 = experiment: Growth inhibition of human OVCAR3 cells by NCI standard protocol based method; assay type: functional; procedure, shortened: as §2
HL-60(TB) = experiment: Growth inhibition of human HL-60(TB) cells by NCI standard protocol based method; assay type: functional
Procedure, shortened: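 Tested in the NCI 60-cell-line screen under its standard protocol. A single-dose prescreen was run at 10⁻⁵ M, then a five-dose assay. GI50 is the molar concentration that inhibits net cell growth by 50%.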

[2] = Growth inhibition of human SF539 cells by NCI standard protocol based method; assay type: functional; conditions: SF-539; procedure, shortened: as §2
[3] = Growth inhibition of human MOLT4 cells by NCI standard protocol based method; assay type: functional; conditions: MOLT-4; procedure, shortened: as §2
MDA-MB-468 = experiment: Growth inhibition of human MDA-MB-468 cells by NCI standard protocol based method; assay type: functional; procedure, shortened: as §2
CCRF-CEM = experiment: Growth inhibition of human CCRF-CEM cells by NCI standard protocol based method; assay type: functional; procedure, shortened: as §2
HOP-62 = experiment: Growth inhibition of human HOP62 cells by NCI standard protocol based method; assay type: functional; procedure, shortened: as §2
SK-OV-3 = experiment: Growth inhibition of human SKOV3 cells by NCI standard protocol based method; assay type: functional; procedure, shortened: as §1
MDA-MB-435 = experiment: Growth inhibition of human MDA-MB-435 cells by NCI standard protocol based method; assay type: functional; procedure, shortened: as §2
CAKI-1 = experiment: Growth inhibition of human CAKI-1 cells by NCI standard protocol based method; assay type: functional; procedure, shortened: as §2
ACHN = experiment: Growth inhibition of human ACHN cells by NCI standard protocol based method; assay type: functional; procedure, shortened: as §2
[4] = Growth inhibition of human LOXIMVI cells by NCI standard protocol based method; assay type: functional; conditions: LOX IMVI; procedure, shortened: as §2
OVCAR-5 = experiment: Growth inhibition of human OVCAR5 cells by NCI standard protocol based method; assay type: functional; procedure, shortened: as §2
[5] = Growth inhibition of human NCI60 cells assessed as cell growth level at 10 uM by NCI standard protocol based method; assay type: functional; parameters: scale not given: the % may be the effect or the level left
Procedure, shortened: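 NCI 60-cell-line screen (leukemia, lung, colon, melanoma, renal, ovarian, brain, breast, prostate) run to the NCI standard protocol. Single high dose of 10⁻⁵ M, read as growth percent. Mean graph midpoint is the arithmetic mean over all lines tested.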

SR = experiment: Growth inhibition of human SR cells by NCI standard protocol based method; assay type: functional; procedure, shortened: as §1
Tubulin (Homo sapiens) = Tubulin (Homo sapiens) (UniProt P68371+Q9H4B7+P0DPH7+P68366+Q13509+Q71U36+P04350+Q3ZCM7+P07437+P68363+Q9BQE3+Q6PEY2+Q13885+Q9BVA1+Q9BUF5); experiment: Inhibition of colchicine binding to tubulin (unknown origin); assay type: protein-complex assay
K562 [6] = experiment: Selectivity index, ratio of IC50 for human HuDe cells to IC50 human K562 cells
Procedure, shortened: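 Index taken as the ratio of HuDe to K562 IC₅₀. For K562: about 2 × 10⁵ cells/mL, compounds added at graded concentrations, viable count by trypan blue exclusion with a hemocytometer after 24 h. For HuDe primary epidermal cells: 2 × 10⁴ cells/mL, drugs or 0.1% DMSO added 24 h after seeding, MTT read at 570 nm (690 nm blank) after 72 h.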

NCI-H522 = experiment: Growth inhibition of human NCI-H522 cells by NCI standard protocol based method; assay type: functional; procedure, shortened: as §2
[7] = Growth inhibition of human SF295 cells by NCI standard protocol based method; assay type: functional; conditions: SF-295; procedure, shortened: as §2
[8] = Cytotoxicity against human HuDe cells incubated for 72 hrs by MTT assay; assay type: cell-based
Procedure, shortened: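 HuDe primary culture from human epidermis, seeded at 2 × 10⁴ cells/mL. Test drugs at different concentrations, or 0.1% DMSO, added 24 h after seeding, with 72 h exposure. MTT (5 mg/mL in PBS) then applied for 3 h at 37 °C. Formazan solubilized with isopropanol/triton X-100/HCl and read at 570 nm with 690 nm blank.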

NCI-H23 = experiment: Growth inhibition of human NCI-H23 cells by NCI standard protocol based method; assay type: functional; procedure, shortened: as §2
[9] = Growth inhibition of human Hs578T cells by NCI standard protocol based method; assay type: functional; conditions: Hs-578T; procedure, shortened: as §2
A498 = experiment: Growth inhibition of human A498 cells by NCI standard protocol based method; assay type: functional; procedure, shortened: as §2
[10] = Growth inhibition of human RPMI8226 cells by NCI standard protocol based method; assay type: functional; conditions: RPMI-8226; procedure, shortened: as §2
786-0 = experiment: Growth inhibition of human 786-0 cells by NCI standard protocol based method; assay type: functional; procedure, shortened: as §2
SF-268 = experiment: Growth inhibition of human SF268 cells by NCI standard protocol based method; assay type: functional; procedure, shortened: as §2
K562 [11] = experiment: Growth inhibition of human K562 cells by NCI standard protocol based method; assay type: functional; procedure, shortened: as §2
NCI-H322M = experiment: Growth inhibition of human NCI-H322M cells by NCI standard protocol based method; assay type: functional; procedure, shortened: as §2
NCI/ADR-RES = experiment: Growth inhibition of human NCI/ADR-RES cells by NCI standard protocol based method; assay type: functional; procedure, shortened: as §2
SNB-19 = experiment: Growth inhibition of human SNB19 cells by NCI standard protocol based method; assay type: functional; procedure, shortened: as §1
SN12C = experiment: Growth inhibition of human SN12C cells by NCI standard protocol based method; assay type: functional; procedure, shortened: as §1
DU-145 = experiment: Growth inhibition of human DU145 cells by NCI standard protocol based method; assay type: functional; procedure, shortened: as §2
M14 = experiment: Growth inhibition of human M14 cells by NCI standard protocol based method; assay type: functional; procedure, shortened: as §2
MDA-MB-231 = experiment: Growth inhibition of human MDA-MB-231 cells by NCI standard protocol based method; assay type: functional; procedure, shortened: as §2
UACC-62 = experiment: Growth inhibition of human UACC62 cells by NCI standard protocol based method; assay type: functional; procedure, shortened: as §1
UACC-257 = experiment: Growth inhibition of human UACC257 cells by NCI standard protocol based method; assay type: functional; procedure, shortened: as §1
T47D = experiment: Growth inhibition of human T47D cells by NCI standard protocol based method; assay type: functional; procedure, shortened: as §1

COc1ccc(NC(=O)COc2ccccc2)c(C(N)=O)c1
GI50 (U-251): 664 nM
GI50 (SW-620): 448 nM
GI50 (UO-31): 8720 nM
GI50 [1]: 2340 nM
GI50 (OVCAR-3): 375 nM
GI50 (HL-60(TB)): 340 nM
GI50 [2]: 441 nM
GI50 [3]: 2000 nM
GI50 (MDA-MB-468): 345 nM
GI50 (CCRF-CEM): 487 nM
GI50 (HOP-62): 1010 nM
GI50 (SK-OV-3): 2990 nM
GI50 (MDA-MB-435): 121 nM
GI50 (CAKI-1): 721 nM
GI50 (ACHN): 2250 nM
GI50 [4]: 869 nM
GI50 (OVCAR-5): 5400 nM
Activity [5]: 25.81%
GI50 (SR): 392 nM
inhibition (Tubulin (Homo sapiens)): inactive
Ratio IC50 (K562 [6]): 856.28
GI50 (NCI-H522): 1190 nM
GI50 [7]: 650 nM
IC50 [8]: 942000 nM
GI50 (NCI-H23): 1380 nM
GI50 [9]: 592 nM
GI50 (A498): 304 nM
GI50 [10]: 1170 nM
GI50 (786-0): 2100 nM
GI50 (SF-268): 2420 nM
GI50 (K562 [11]): 245 nM
GI50 (NCI-H322M): 2100 nM
GI50 (NCI/ADR-RES): 418 nM
GI50 (SNB-19): 3200 nM
GI50 (SN12C): 3090 nM
GI50 (DU-145): 1870 nM
GI50 (M14): 514 nM
GI50 (MDA-MB-231): 2030 nM
GI50 (UACC-62): 1050 nM
GI50 (UACC-257): > 100000 nM

NC(=O)c1cc(I)ccc1NC(=O)COc1ccccc1
GI50 (U-251): 396 nM
GI50 (SW-620): 454 nM
GI50 (UO-31): 2870 nM
GI50 [1]: 2950 nM
GI50 (OVCAR-3): 321 nM
GI50 (HL-60(TB)): 339 nM
GI50 [2]: 249 nM
GI50 [3]: 1100 nM
GI50 (MDA-MB-468): 351 nM
GI50 (CCRF-CEM): 382 nM
GI50 (HOP-62): 824 nM
GI50 (SK-OV-3): 3170 nM
GI50 (MDA-MB-435): 101 nM
GI50 (CAKI-1): 519 nM
GI50 (ACHN): 1320 nM
GI50 [4]: 822 nM
GI50 (OVCAR-5): 1680 nM
Activity [5]: 24.31%
GI50 (SR): 221 nM
inhibition (Tubulin (Homo sapiens)): inactive
Ratio IC50 (K562 [6]): 1987.5
GI50 (NCI-H522): 630 nM
GI50 [7]: 223 nM
IC50 [8]: 318000 nM
GI50 (NCI-H23): 657 nM
GI50 [9]: 630 nM
GI50 (A498): 1020 nM
GI50 [10]: 553 nM
GI50 (T47D): 556 nM
GI50 (786-0): 1070 nM
GI50 (SF-268): 934 nM
GI50 (K562 [11]): 161 nM
GI50 (NCI-H322M): 705 nM
GI50 (NCI/ADR-RES): 344 nM
GI50 (SNB-19): 913 nM
GI50 (SN12C): 945 nM
GI50 (DU-145): 444 nM
GI50 (M14): 389 nM
GI50 (MDA-MB-231): 1280 nM
GI50 (UACC-62): 701 nM
GI50 (UACC-257): 41700 nM
